Laboratory results from ChEMBL document CHEMBL1159009, “Anti-influenza virus effect of some propolis constituents and their analogues (esters of substituted cinnamic acids)” (J Nat Prod, 1992).
≈ marks a conversion by molar mass, not a printed value.

Assays:
Influenza A virus H3N2 [1] = type: functional, Influenza A virus (A/Hong Kong/1/1968(H3N2)), Chorioallantoic membrane
Influenza A virus H3N2 [2] = assay: Antiviral activity against influenza A virus (A/Hong Kong/1/1968(H3N2)) infected in hen eggs assessed as hemagglutinination titre level at 2.5 mg/ml; type: functional
Method in brief: (§1)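 11-day-old embryonated hen's eggs received 0.2 ml of substance 1 h before infection with A/Hong Kong/1/68 (H3N2) from allantoic fluid. Read-out was the mean geometrical hemagglutination titer, compared with a virus control for each dose.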

Influenza A virus H3N2 [3] = assay: Antiviral activity against influenza A virus (A/Hong Kong/1/1968(H3N2)) infected in hen eggs assessed as hemagglutinination titre level at 1 mg/ml; type: functional
Method in brief: as §1

Influenza A virus H3N2 [4] = assay: Antiviral activity against influenza A virus (A/Hong Kong/1/1968(H3N2)) infected in hen eggs assessed as hemagglutinination titre level at 5 mg/ml; type: functional
Method in brief: as §1

Influenza A virus H3N2 [5] = type: functional, Influenza A virus (A/Hong Kong/1/1968(H3N2)), Chorioallantoic membrane; remark: listed apart in the source
Influenza A virus H3N2 [6] = type: functional, Influenza A virus (A/Hong Kong/1/1968(H3N2)), Chorioallantoic membrane; remark: listed apart in the source
Influenza A virus H3N2 [7] = type: functional, Influenza A virus (A/Hong Kong/1/1968(H3N2)), Chorioallantoic membrane; remark: listed apart in the source
Influenza A virus H3N2 [8] = assay: microbe, parasite or virus in culture; type: functional, Influenza A virus (A/Hong Kong/1/1968(H3N2)), Chorioallantoic membrane; settings: 48 h
Influenza A virus = assay: microbe, parasite or virus in culture; type: functional, Chorioallantoic membrane; settings: A/Puerto Rico/8/1934(H1N1), 48 h
Influenza A virus H3N2 [9] = type: functional, Influenza A virus (A/Hong Kong/1/1968(H3N2)), Chorioallantoic membrane; remark: listed apart in the source
Influenza A virus H3N2 [10] = type: functional, Influenza A virus (A/Hong Kong/1/1968(H3N2)), Chorioallantoic membrane; remark: listed apart in the source
Influenza A virus H3N2 [11] = type: functional, Influenza A virus (A/Hong Kong/1/1968(H3N2)), Chorioallantoic membrane; remark: listed apart in the source
[12] = Toxicity in hen egg assessed as maximum tolerable concentration causing no morphological changes; design: species or system Gallus gallus; settings: chicken, read-out: Activity
[13] = Toxicity in hen chorioallantoic membrane assessed as maximum tolerable concentration causing no morphological changes; design: species or system Gallus gallus; settings: chicken, read-out: Activity
Method in brief: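 Surviving chorioallantoic membrane cultures (membranes only) from 11-13-day-old embryonated hen's eggs were exposed to increasing concentrations and followed for 72 h. MTC was the highest concentration causing no morphological changes in the CAM.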

COc1cc(/C=C/C(=O)OCCC(C)C)ccc1O [ISOPENTYL FERULATE]
log10CCID50 (Influenza A virus H3N2 [1]): 1.5
Activity (Influenza A virus H3N2 [2]): 7.35
Activity (Influenza A virus H3N2 [3]): 9.4
Activity (Influenza A virus H3N2 [4]): 6.45
deltalog10CCID50 (Influenza A virus H3N2 [5]): 2
log10CCID50 (Influenza A virus H3N2 [6]): 1.5
log10CCID50 (Influenza A virus H3N2 [7]): <1
MIC (Influenza A virus H3N2 [8]): 50 µg/mL (≈ 189 µM)
MIC (Influenza A virus): > 200 µg/mL
deltalog10CCID50 (Influenza A virus H3N2 [9]): 2
deltalog10CCID50 (Influenza A virus H3N2 [10]): >2.5
log10CCID50 (Influenza A virus H3N2 [11]): 3
MNTC [12]: 10000 µg/mL
MNTC [13]: 400 µg/mL

COc1cc(/C=C/C(=O)OCc2ccccc2)ccc1O [BENZYL FERULATE]
MIC (Influenza A virus H3N2 [8]): > 50 µg/mL
MIC (Influenza A virus): > 50 µg/mL
MNTC [13]: 50 µg/mL

O=C(/C=C/c1ccc(O)c(O)c1)OCCc1ccccc1 [CAFFEIC ACID PHENETHYL ESTER]
MIC (Influenza A virus H3N2 [8]): 25 µg/mL (≈ 87.9 µM)
MIC (Influenza A virus): 50 µg/mL (≈ 176 µM)
MNTC [13]: 50 µg/mL

O=C(/C=C/c1ccc(O)c(O)c1)OCc1ccccc1 [BENZYL CAFFEATE]
MIC (Influenza A virus H3N2 [8]): 25 µg/mL (≈ 92.5 µM)
MIC (Influenza A virus): > 50 µg/mL
MNTC [13]: 50 µg/mL

CC(C)CCOC(=O)/C=C/c1ccc(O)c(O)c1
MIC (Influenza A virus H3N2 [8]): 25 µg/mL (≈ 99.9 µM)
MIC (Influenza A virus): 25 µg/mL (≈ 99.9 µM)
MNTC [13]: 50 µg/mL

COc1cc(/C=C/C(=O)OCCc2ccccc2)ccc1O
MIC (Influenza A virus H3N2 [8]): > 50 µg/mL
MIC (Influenza A virus): > 50 µg/mL
MNTC [13]: 50 µg/mL
